{
  "source": "ChEMBL document CHEMBL5365542",
  "about": "“Difluoromethyl-1,3,4-oxadiazoles Are Selective, Mechanism-Based, and Essentially Irreversible Inhibitors of Histone Deacetylase 6” (J Med Chem, 2023)",
  "key": {"[1]": {"test_system": "T1, Histone deacetylase 6 (Danio rerio), F8W4B7 [H573A]", "T1 sequence (whole entry)": "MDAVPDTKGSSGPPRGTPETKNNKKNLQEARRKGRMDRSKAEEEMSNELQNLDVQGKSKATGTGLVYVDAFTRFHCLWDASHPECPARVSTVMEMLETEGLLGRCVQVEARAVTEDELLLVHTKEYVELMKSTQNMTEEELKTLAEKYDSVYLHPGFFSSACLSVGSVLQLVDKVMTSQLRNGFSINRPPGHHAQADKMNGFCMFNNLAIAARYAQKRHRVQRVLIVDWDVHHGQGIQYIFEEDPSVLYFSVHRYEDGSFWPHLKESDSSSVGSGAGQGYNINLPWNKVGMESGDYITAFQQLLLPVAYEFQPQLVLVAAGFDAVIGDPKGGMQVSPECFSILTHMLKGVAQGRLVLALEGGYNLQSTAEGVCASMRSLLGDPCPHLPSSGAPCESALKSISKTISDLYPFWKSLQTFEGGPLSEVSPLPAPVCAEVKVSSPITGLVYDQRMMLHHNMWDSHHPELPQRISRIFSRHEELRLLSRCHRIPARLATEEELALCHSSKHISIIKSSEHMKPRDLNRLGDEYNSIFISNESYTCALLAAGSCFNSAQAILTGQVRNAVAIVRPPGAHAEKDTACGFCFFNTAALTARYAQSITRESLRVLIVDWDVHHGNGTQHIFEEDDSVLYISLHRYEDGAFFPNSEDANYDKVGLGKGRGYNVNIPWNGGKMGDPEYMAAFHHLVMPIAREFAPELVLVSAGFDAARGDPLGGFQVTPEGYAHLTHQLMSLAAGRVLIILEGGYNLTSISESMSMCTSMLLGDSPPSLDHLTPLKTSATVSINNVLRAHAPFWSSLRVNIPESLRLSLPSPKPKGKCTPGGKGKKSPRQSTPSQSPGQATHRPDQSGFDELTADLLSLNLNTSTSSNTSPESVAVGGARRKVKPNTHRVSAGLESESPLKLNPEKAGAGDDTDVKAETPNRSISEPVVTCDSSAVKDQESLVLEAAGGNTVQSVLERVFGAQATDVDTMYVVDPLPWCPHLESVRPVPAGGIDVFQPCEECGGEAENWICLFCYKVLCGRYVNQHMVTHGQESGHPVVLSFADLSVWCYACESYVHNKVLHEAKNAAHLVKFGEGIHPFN", "assay": "Irreversible inhibition of Danio rerio HDAC6 H573A mutant catalytic domain 2 assessed as enzyme catalysed ring opening by measuring reduction in 2-(Benzylamino)-N'-(2,2-difluoroacetyl)pyrimidine-5-carbohydrazide formation at 100 uM incubated overnight by LC-MS analysis", "outline": "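Zebrafish HDAC6 CD2 mutants were made by site-directed mutagenesis and expressed in BL21(DE3). Enzyme at 50 μM was incubated overnight with 100 μM inhibitor in 50 mM HEPES pH 7.5, 100 mM KCl, 1 mM TCEP, 5% glycerol; an enzyme-free control was included. Protein was methanol-precipitated and filtered, and products were analysed by C18 UPLC-MS with a 2-min gradient.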"}, "[2]": {"molecular_target": "T2, Protein deacetylase HDAC6 (Homo sapiens, UniProt Q9UBN7)", "T2 sequence (Q9UBN7 whole entry)": "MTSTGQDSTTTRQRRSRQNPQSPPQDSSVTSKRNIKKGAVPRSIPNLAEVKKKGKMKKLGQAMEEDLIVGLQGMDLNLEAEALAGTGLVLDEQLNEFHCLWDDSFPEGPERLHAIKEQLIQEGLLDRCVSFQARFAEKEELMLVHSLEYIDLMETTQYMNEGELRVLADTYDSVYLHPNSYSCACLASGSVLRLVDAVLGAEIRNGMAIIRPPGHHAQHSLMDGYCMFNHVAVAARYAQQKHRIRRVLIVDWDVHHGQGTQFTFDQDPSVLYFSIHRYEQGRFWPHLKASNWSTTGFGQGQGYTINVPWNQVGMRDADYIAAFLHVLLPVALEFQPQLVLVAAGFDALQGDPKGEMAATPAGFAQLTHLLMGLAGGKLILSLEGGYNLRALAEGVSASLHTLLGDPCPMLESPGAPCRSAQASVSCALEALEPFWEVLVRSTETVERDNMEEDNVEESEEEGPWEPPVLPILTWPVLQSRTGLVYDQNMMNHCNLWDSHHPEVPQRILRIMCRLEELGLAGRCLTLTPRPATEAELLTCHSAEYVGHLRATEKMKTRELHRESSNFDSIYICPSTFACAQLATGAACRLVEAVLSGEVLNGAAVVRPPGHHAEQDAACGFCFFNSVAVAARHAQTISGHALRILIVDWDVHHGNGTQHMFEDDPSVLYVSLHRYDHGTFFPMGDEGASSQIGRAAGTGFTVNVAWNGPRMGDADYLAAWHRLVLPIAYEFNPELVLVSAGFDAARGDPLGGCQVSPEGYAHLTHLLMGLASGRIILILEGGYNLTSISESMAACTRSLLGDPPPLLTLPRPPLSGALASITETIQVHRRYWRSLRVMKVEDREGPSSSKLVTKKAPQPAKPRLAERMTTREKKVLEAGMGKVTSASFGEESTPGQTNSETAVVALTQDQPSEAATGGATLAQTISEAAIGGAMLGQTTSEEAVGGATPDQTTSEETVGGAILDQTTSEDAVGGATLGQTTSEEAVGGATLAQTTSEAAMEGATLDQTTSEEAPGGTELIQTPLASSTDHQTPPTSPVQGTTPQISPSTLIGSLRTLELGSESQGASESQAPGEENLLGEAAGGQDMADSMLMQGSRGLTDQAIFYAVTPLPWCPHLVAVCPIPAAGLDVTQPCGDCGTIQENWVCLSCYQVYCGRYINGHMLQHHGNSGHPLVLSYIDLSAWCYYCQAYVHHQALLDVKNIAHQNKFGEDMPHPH", "assay": "Inhibition of N-terminal GST tagged human recombinant HDAC6 (1 to 1215 residues) expressed in Sf9 insect cells using Z-Lys(Ac)-AMC as fluorogenic substrate preincubated for 5 mins followed by substrate addition and measured after 90 mins by microplate reader analysis"}},
  "note": "The source made the active and inactive calls. No cut-off for these calls is given here.",
  "data": [
    {"compound": "FC(F)c1nnc(-c2cnc(NCc3ccccc3)nc2)o1", "values": [
      {"measurement": "inhibition", "setting": "[1]", "result": "Active"},
      {"measurement": "IC50", "setting": "[2]", "result": 347, "unit": "nM"}
    ]},
    {"compound": "FC(F)(F)c1nnc(-c2cnc(NCc3ccccc3)nc2)o1", "values": [
      {"measurement": "inhibition", "setting": "[1]", "result": "Active"},
      {"measurement": "IC50", "setting": "[2]", "result": 840, "unit": "nM"}
    ]}
  ]
}
